Experimental data from the array DNA melting data of Ke et al. (doi:10.1101/2024.01.08.574731).

Tests used:
[1] = melting temperature; fluorescence melt of hairpins on a sequencing array, two-state fit, raised by 9.35 °C to match UV melts; settings: sodium 0.088 M
Method in brief: (§1)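 Cy3 fluorescence of library hairpins on a sequenced MiSeq flow cell, with annealed Cy3 and quencher oligos, was imaged in 50 mM Na-HEPES pH 8.0, 25 mM NaCl in 2.5 °C steps up to 60 °C. Signals were normalised to pre-quench Cy3 and to control variants. Melting temperature and folding enthalpy came from bootstrapped two-state fits, inverse-variance combined over four replicates. Fitted temperatures were raised by 9.35 °C to match UV melts.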

[2] = folding enthalpy; higher = less favourable; fluorescence melt of hairpins on a sequencing array, two-state fit; settings: sodium 0.088 M
Method in brief: as §1

GCCACTGGAAACAGTAGC ((.((((....)))).))
Tm [1]: 40.5 °C
folding enthalpy [2]: -27.7 kcal/mol

GTAAGGCGAAAGCCCTAC (((.(((....))).)))
Tm [1]: 36 °C
folding enthalpy [2]: -13.5 kcal/mol

GCGCGTCGAAAGACCGC (((.(((....))))))
Tm [1]: 67.3 °C
folding enthalpy [2]: -32.8 kcal/mol

GCGACCTCTCGC ((((....))))
Tm [1]: 46.9 °C
folding enthalpy [2]: -18.6 kcal/mol

GGGACTGGAAACAGCCCC (((.(((....))).)))
Tm [1]: 51.9 °C
folding enthalpy [2]: -35.3 kcal/mol

GCATGCGAAAGCAGCTGC ((((((....)))..)))
Tm [1]: 54 °C
folding enthalpy [2]: -17.9 kcal/mol

GGGTCCGGAAACGGACTC (.(((((....))))).)
Tm [1]: 61.3 °C
folding enthalpy [2]: -15.2 kcal/mol

GCTCGGCGAAAGCGGGGC ((.(.((....)).).))
Tm [1]: 61.1 °C
folding enthalpy [2]: -20.6 kcal/mol

GCGCCGCGAAAGCTCCGC (((..((....))..)))
Tm [1]: 44.9 °C
folding enthalpy [2]: -16.8 kcal/mol

GATCCCTAGTGGGATC ((((((....))))))
Tm [1]: 57 °C
folding enthalpy [2]: -38.7 kcal/mol

GAGTAACGAAAGTTGCTC (((.(((....))).)))
Tm [1]: 53.2 °C
folding enthalpy [2]: -52 kcal/mol

GGAGACCCGAAAGGGTCC (((..(((....))))))
Tm [1]: 47.6 °C
folding enthalpy [2]: -7.91 kcal/mol

GAGGTGGAAACACCTC ((((((....))))))
Tm [1]: 63.4 °C
folding enthalpy [2]: -33.3 kcal/mol

GCGCTGCCGAAAGGCCGC (((..(((....))))))
Tm [1]: 58.5 °C
folding enthalpy [2]: -17.8 kcal/mol

CGGACGCGGAAACGCCCG (((..(((....))))))
Tm [1]: 48.8 °C
folding enthalpy [2]: -25.3 kcal/mol

GCGTGGCCACGC ((((....))))
Tm [1]: 62.8 °C
folding enthalpy [2]: -43.9 kcal/mol

GTATTGAAAAATAC (((((....)))))
Tm [1]: 33.1 °C
folding enthalpy [2]: -15.3 kcal/mol

GGTTTATCGAAAGATACC (((..(((....))))))
Tm [1]: 28 °C
folding enthalpy [2]: -12.3 kcal/mol

GATCGAAAGATCGATC ((((((....))))))
Tm [1]: 50.2 °C
folding enthalpy [2]: -19.9 kcal/mol

GAACGCCGAAAGGCTTC (((.(((....))))))
Tm [1]: 44.1 °C
folding enthalpy [2]: -14.1 kcal/mol

GATCCACTAATGGATC ((((((....))))))
Tm [1]: 49.8 °C
folding enthalpy [2]: -32.7 kcal/mol

GCATATGGAAACATGTGC (((.(((....))).)))
Tm [1]: 49 °C
folding enthalpy [2]: -36.6 kcal/mol

GGATTACGAAAGTACTCC (((.(((....))).)))
Tm [1]: 41.1 °C
folding enthalpy [2]: -27.9 kcal/mol

GTACGTGCGAAAGCATAC (((..(((....))))))
Tm [1]: 26.4 °C
folding enthalpy [2]: -10.3 kcal/mol

GCTGAGCGAAAGCATAGC (((..((....))..)))
Tm [1]: 50 °C
folding enthalpy [2]: -18.9 kcal/mol

GCAATGACGAAAGTCTGC (((..(((....))))))
Tm [1]: 42 °C
folding enthalpy [2]: -19.4 kcal/mol

GGCTAGCGAAAGCTGCC (((.(((....))))))
Tm [1]: 64.3 °C
folding enthalpy [2]: -22.7 kcal/mol

GATCACAAGGTGATC ((((((...))))))
Tm [1]: 58.4 °C
folding enthalpy [2]: -38.4 kcal/mol

TTCACGAAAGTGAA (((((....)))))
Tm [1]: 51 °C
folding enthalpy [2]: -19.2 kcal/mol

GGGCCGGGAAACCGGTCC ((.((((....)))).))
Tm [1]: 68.8 °C
folding enthalpy [2]: -38.3 kcal/mol

GTACACGAAAGTGTGTAC ((((((....)))..)))
Tm [1]: 46 °C
folding enthalpy [2]: -13.8 kcal/mol

CGTCCGGAAACGGGCACG ((((((....)))..)))
Tm [1]: 38.9 °C
folding enthalpy [2]: -12.4 kcal/mol

GTACATGCGAAAGCATAC (((..(((....))))))
Tm [1]: 28.7 °C
folding enthalpy [2]: -8.62 kcal/mol

GCTCACCGAAAGGTAGC (((.(((....))))))
Tm [1]: 50.2 °C
folding enthalpy [2]: -22.4 kcal/mol

GCTATGTCGAAAGACAGC (((..(((....))))))
Tm [1]: 41.5 °C
folding enthalpy [2]: -14 kcal/mol

GAACGCGGAAACGTGTTC ((((.((....)).))))
Tm [1]: 56 °C
folding enthalpy [2]: -37.7 kcal/mol

GTGGCTGGAAACAGCTGC (..((((....))))..)
Tm [1]: 47.4 °C
folding enthalpy [2]: -15.6 kcal/mol

GGATTGGAAACAATCC ((((((....))))))
Tm [1]: 55.5 °C
folding enthalpy [2]: -36.7 kcal/mol

GGGTCCGAAAGGAGACCC ((((((....)))..)))
Tm [1]: 53.1 °C
folding enthalpy [2]: -22 kcal/mol

GCCGATGGAAACATTGGC (((.(((....))).)))
Tm [1]: 54.6 °C
folding enthalpy [2]: -55.2 kcal/mol

GACTCAGGAAACTGGGTC (((.(((....))).)))
Tm [1]: 49.2 °C
folding enthalpy [2]: -37.8 kcal/mol

GTCGACCGAAAGGTTGAC (((.(((....))).)))
Tm [1]: 62.2 °C
folding enthalpy [2]: -34.8 kcal/mol

GGGTATTCGAAAGAACCC (((..(((....))))))
Tm [1]: 34.5 °C
folding enthalpy [2]: -22 kcal/mol

GAGCAGCGAAAGCTTCTC (((.(((....))).)))
Tm [1]: 43.2 °C
folding enthalpy [2]: -24.7 kcal/mol

GTATAAGGAAACTTATGC (.(((((....))))).)
Tm [1]: 31.6 °C
folding enthalpy [2]: -18.5 kcal/mol

GGTCTCGGAAACAAGACC (((((.(....).)))))
Tm [1]: 41.9 °C
folding enthalpy [2]: -31.8 kcal/mol
